Experimental data as given in ChEMBL document CHEMBL4004810, “Pharmacokinetics of the Individual Major Components of Polymyxin B and Colistin in Rats” (J Nat Prod, 2017).
Positions of bridges follow the written chain, without caps; N, C: chain ends. Non-standard residues stand in square brackets, D forms with d. Residues, ends and D or L forms follow the SMILES beside them. *: point of attachment. Heptanoyl(6-Me) = CC(C)CCCCC(=O)*; X1 = CC[C@@H](C)CCCCC(=O)*; X2 = CC[C@H](C)CCCCC(=O)*; Octanoyl = CCCCCCCC(=O)*; Dab = NCC[C@H](N)C(=O)O

Tests used:
[1] = Plasma concentration in Sprague-Dawley rat at 0.8 mg/kg, iv administered as single bolus dose after 360 mins by LC-MS/MS analysis; assay type: ADME, organism-based
Procedure, shortened: (§1)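 Jugular vein (dosing) and carotid artery (sampling) cannulated rats, recovered one day; 4 groups, n = 4, each given a 0.8 mg/kg iv bolus of one component. Blood sampled predose and at 10–360 min; urine collected in chilled metabolic cages over 0–6 h and 6–24 h. Plasma and urine quantified by LC-MS/MS (calibration 0.1–8.0 mg/L); parameters by noncompartmental analysis.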

[2] = Total clearance in Sprague-Dawley rat at 0.8 mg/kg, iv administered as single bolus dose by LC-MS/MS analysis; assay type: ADME, organism-based; details: in vivo; procedure, shortened: as §1
[3] = Volume of distribution in Sprague-Dawley rat at 0.8 mg/kg, iv administered as single bolus dose by LC-MS/MS analysis; assay type: ADME, organism-based; details: in vivo; procedure, shortened: as §1
[4] = Elimination half life in Sprague-Dawley rat at 0.8 mg/kg, iv administered as single bolus dose by LC-MS/MS analysis; assay type: ADME, organism-based; details: in vivo, read-out: beta t1/2; procedure, shortened: as §1
[5] = AUC (0 to infinity) in Sprague-Dawley rat at 0.8 mg/kg, iv administered as single bolus dose by LC-MS/MS analysis; assay type: ADME, organism-based; set-up: dose 0.8 mg/kg, route intravenous, time infinity; details: in vivo; procedure, shortened: as §1
[6] = Drug recovery in Sprague-Dawley rat urine at 0.8 mg/kg, iv administered as single bolus dose by LC-MS/MS analysis; assay type: ADME, organism-based; details: read-out: Drug recovery; procedure, shortened: as §1
[7] = Protein binding in Sprague-Dawley rat plasma at 5 mg/L after 30 mins by ultracentrifugation based LC-MS/MS method; assay type: ADME, cell-free; details: read-out: PPB (converted)
Procedure, shortened: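 Drug-free rat plasma spiked with 5 mg/L component in triplicate, incubated 30 min at 37 °C, then ultracentrifuged 215000g for 4 h at 37 °C. Two replicates sampled protein-free supernatant, one sampled total resuspension; both measured by LC-MS/MS. % bound = (total − supernatant)/total × 100.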

[8] = Clearance in Sprague-Dawley rat at 4 mg/kg, iv administered as single bolus cassette dose by UPLC-MS/MS analysis; assay type: ADME, organism-based; details: in vivo
[9] = Protein binding in rat plasma up to 10 ug/ml after 2 hrs by LC-MS/MS based ultrafiltration method; details: read-out: PPB (converted)
[10] = Total clearance in Sprague-Dawley rat at 1 mg/kg, iv administered as bolus dose by HPLC analysis; assay type: ADME, organism-based; details: in vivo

SMILES | concentration at 6 h [1] | clearance [2] | Vd [3] | half-life [4] | AUC(0-inf) [5] | dose excreted [6] | fraction unbound at 0.5 h, 5 mg/L [7] | clearance [8] | fraction unbound at 2 h [9] | clearance [10]
CC(C)CCCCC(=O)N[C@@H](CCN)C(=O)N[C@H](C(=O)N[C@@H](CCN)C(=O)N[C@H]1CCNC(=O)[C@H]([C@@H](C)O)NC(=O)[C@H](CCN)NC(=O)[C@H](CCN)NC(=O)[C@H](CC(C)C)NC(=O)[C@@H](Cc2ccccc2)NC(=O)[C@H](CCN)NC1=O)[C@@H](C)O [POLYMYXIN B2] ({Heptanoyl(6-Me)}-[Dab]T[Dab][Dab][Dab][dF]L[Dab][Dab]T; lactam 4-C) | 200 ng/mL | 1.96 mL/min/kg | 0.23 L/kg | 94.9 min | 6930 ng·h/mL | 0.09% | 0.316 | 1.69 mL/min/kg | 0.08 | 
CCCCCCCC(=O)N[C@@H](CCN)C(=O)N[C@H](C(=O)N[C@@H](CCN)C(=O)N[C@H]1CCNC(=O)[C@H]([C@@H](C)O)NC(=O)[C@H](CCN)NC(=O)[C@H](CCN)NC(=O)[C@H](CC(C)C)NC(=O)[C@@H](Cc2ccccc2)NC(=O)[C@H](CCN)NC1=O)[C@@H](C)O (Octanoyl-[Dab]T[Dab][Dab][Dab][dF]L[Dab][Dab]T; lactam 4-C) |  |  |  |  |  |  |  | 1.69 mL/min/kg | 0.08 | 

Now from value to molecule:

concentration at 6 h [1] | clearance [2] | Vd [3] | half-life [4] | AUC(0-inf) [5] | dose excreted [6] | fraction unbound at 0.5 h, 5 mg/L [7] | clearance [8] | fraction unbound at 2 h [9] | clearance [10] | SMILES
200 ng/mL | 2.39 mL/min/kg | 0.21 L/kg | 79.5 min | 6080 ng·h/mL | 0.13% | 0.177 | 1.65 mL/min/kg | 0.08 |  | CC[C@@H](C)CCCCC(=O)N[C@@H](CCN)C(=O)N[C@H](C(=O)N[C@@H](CCN)C(=O)N[C@H]1CCNC(=O)[C@H]([C@@H](C)O)NC(=O)[C@H](CCN)NC(=O)[C@H](CCN)NC(=O)[C@H](CC(C)C)NC(=O)[C@@H](Cc2ccccc2)NC(=O)[C@H](CCN)NC1=O)[C@@H](C)O (X1-[Dab]T[Dab][Dab][Dab][dF]L[Dab][Dab]T; lactam 4-C)
 | 3.05 mL/min/kg | 0.37 L/kg | 91.3 min | 4600 ng·h/mL | 0.24% | 0.583 |  |  | 5.3 mL/min/kg | CC(C)CCCCC(=O)N[C@@H](CCN)C(=O)N[C@H](C(=O)N[C@@H](CCN)C(=O)N[C@H]1CCNC(=O)[C@H]([C@@H](C)O)NC(=O)[C@H](CCN)NC(=O)[C@H](CCN)NC(=O)[C@H](CC(C)C)NC(=O)[C@@H](CC(C)C)NC(=O)[C@H](CCN)NC1=O)[C@@H](C)O [COLISTIN B] ({Heptanoyl(6-Me)}-[Dab]T[Dab][Dab][Dab][dL]L[Dab][Dab]T; lactam 4-C)
 | 2.75 mL/min/kg | 0.27 L/kg | 82 min | 5020 ng·h/mL | 0.14% | 0.434 |  |  | 5.1 mL/min/kg | CC[C@H](C)CCCCC(=O)N[C@@H](CCN)C(=O)N[C@H](C(=O)N[C@@H](CCN)C(=O)N[C@H]1CCNC(=O)[C@H]([C@@H](C)O)NC(=O)[C@H](CCN)NC(=O)[C@H](CCN)NC(=O)[C@H](CC(C)C)NC(=O)[C@@H](CC(C)C)NC(=O)[C@H](CCN)NC1=O)[C@@H](C)O (X2-[Dab]T[Dab][Dab][Dab][dL]L[Dab][Dab]T; lactam 4-C)
